Bioassay records: PubChem, several laboratories
The list is not random: actives were taken first. Their share in the collection is about 1.8%.
hK5 inh: kallikrein 5 (human) inhibition; AID 873; 0.59% of 210,000 active; inhibition, % at 5 µM; recombinant hK5, fluorogenic AMC substrate cleavage;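 active = inhibition of 40% or more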;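 note: 0% = enzyme controls without compound and 100% = no-enzyme blanks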
FXIIa inh: inhibitors of human coagulation factor XIIa; P00748; purified FXIIa, Boc-QGR-AMC fluorogenic substrate, 2 h; inhibition, % at 5 µM; 0.3% of 220,000 active; AID 800; in the data active = inhibition above about 40%;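 note: 0% = enzyme with no compound and 100% = blank without enzyme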
Target sequence (P00748 20-372 limits assumed): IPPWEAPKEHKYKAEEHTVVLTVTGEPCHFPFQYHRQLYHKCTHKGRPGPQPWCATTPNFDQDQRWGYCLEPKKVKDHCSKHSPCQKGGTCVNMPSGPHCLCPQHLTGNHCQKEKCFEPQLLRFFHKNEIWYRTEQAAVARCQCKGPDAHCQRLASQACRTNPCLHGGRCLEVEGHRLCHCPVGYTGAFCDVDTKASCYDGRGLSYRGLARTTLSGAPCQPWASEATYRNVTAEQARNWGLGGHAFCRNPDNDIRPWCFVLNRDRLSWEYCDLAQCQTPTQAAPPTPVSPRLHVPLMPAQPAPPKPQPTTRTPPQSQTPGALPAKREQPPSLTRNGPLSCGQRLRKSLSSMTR
Target sequence (P00748 373-615 limits assumed): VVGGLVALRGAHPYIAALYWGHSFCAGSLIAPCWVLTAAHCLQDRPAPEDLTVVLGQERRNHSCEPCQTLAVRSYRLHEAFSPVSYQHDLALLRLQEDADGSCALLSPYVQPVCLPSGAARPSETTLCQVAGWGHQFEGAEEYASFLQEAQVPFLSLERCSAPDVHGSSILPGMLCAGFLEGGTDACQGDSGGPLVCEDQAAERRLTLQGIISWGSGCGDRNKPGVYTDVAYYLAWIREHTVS
Platelet DG rel: platelet dense granule release activity; 0.22% of 300,000 active; AID 1663; inhibition, %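 (compounds screened at 7.5 µM in platelet-rich plasma)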; human platelet-rich plasma, SFLLRN dense granule ATP release, luminescence;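 active = mean replicate score, as percent of positive control, at or above 50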
Thrombin inh: inhibitors of human thrombin | P00734 | inhibition, % at 5 µM | alpha-thrombin, Boc-VPR-AMC fluorogenic substrate cleavage | 0.26% of 220,000 active | AID 1046;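 active = inhibition at or above 40%; inactive = inhibition below 40%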;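 note: 0% = enzyme with no compound and 100% = wells without enzyme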
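Test system: human alpha-thrombin protein / Dosing: one concentration per compound, 5 µM, with 0.2% DMSO / Medium: pH 7.5 Tris-saline with Tween 20 / Benchmarks: no-compound enzyme wells and no-enzyme blanks / Read-out basis: percent inhibition of thrombin substrate cleavage / Timing: reaction at room temperature / Measured by: fluorescence, ex 355 nm, em 460 nm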
FXIa inh: blocks human coagulation factor XIa protease activity; purified FXIa, Boc-Glu-Ala-Arg-AMC fluorogenic substrate; AID 798; P03951; inhibition, % at 5 µM; 0.14% of 220,000 active;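 active = inhibition of at least 40%; inactive = inhibition below 40%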;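 note: fluorescence of freed AMC excited at 355 nm; 0% = enzyme without compound and 100% = no enzyme blank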
Wee1 degr inh: human Wee1 degradation inhibition, primary screen. 1.2% of 220,000 active. HeLa Luc-Wee1K328M stability, luciferase luminescence; 100% = proteasome inhibitor MG132 effect. reporter increase, % at 5 µM;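 active = activation above the mean of all tested compounds plus 3 SD, set per screening run, cut at about 8.8% in these data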;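 note: cells exposed to compound for 20 h before luminescence read; 0% = DMSO alone and 100% = MG132 at 30 µM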
An asterisk follows results filed as active; nt = no result shown.

SMILES | hK5 inh | FXIIa inh | Platelet DG rel | Thrombin inh | FXIa inh | Wee1 degr inh
Cc1onc(-c2ccccc2)c1C(=O)N(Cc1ccco1)Cc1cccs1 | 31 | 21 | 8 | 14 | 40* | 1
CCOC(=O)c1c(N2CCCCC2)c2ccccc2[nH]c1=O | 0 | 5 | 70* | -2 | 0 | 7
COc1ccc(C(=O)O/N=C(/C)c2cccs2)cc1 | -6 | 5 | 59* | -4 | 16 | -1
Cc1ccc(SCc2cc(=O)n3ccsc3n2)c(C)c1 | -9 | 4 | 7 | 0 | 7 | 8
CC1CCCCN1C(=O)COC(=O)CNC(=O)c1ccc(Cl)cc1Cl (stereo not drawn) | nt | nt | 19 | nt | nt | nt
N/C(=N\OC(=O)c1cccc(Cl)c1)c1cccnc1 | -1 | 13 | 8 | 47* | -2 | 2
O=C1NN(c2ccc(Cl)c(Cl)c2)C(=O)/C1=C/c1cccc(OC(=O)c2cccs2)c1 | 5 | 0 | 0 | 1 | 3 | 2
CCC(=O)Nc1cccc(C(=O)OCc2cccc([N+](=O)[O-])c2)c1 | 68* | 27 | -8 | 41* | 27 | 2
CNCC(O)CN(c1ccccc1)c1ccccc1 (stereo not drawn) | 4 | 6 | 12 | -6 | 0 | 9.7*
CC(C)COc1ccc(CNC(=S)N/N=C/c2ccc([N+](=O)[O-])cc2)cc1 | -3 | 17 | -2 | 4 | 1 | 10*
N/C(=N\OC(=O)c1ccco1)c1ccccc1 | -10 | 13 | 3 | 2 | 8 | 0
Cc1cc(C)c2nc(C)cc(Nc3ccc(C(=O)N(C)C)cc3)c2c1 | 4 | 11 | 14 | 3 | -2 | 1
COc1ccc(NC(=O)c2cc(S(=O)(=O)N3CCOCC3)cn2C)c(OC)c1 | nt | nt | 59* | nt | nt | nt
O=c1[nH]c2ccccc2nc1-c1ccccc1 | 112* | 18 | 6 | 11 | 19 | -1
CCCC(=O)n1nc(-c2cccnc2)nc1NCc1ccccc1 | 2 | 10 | 6 | 100* | -2 | -1
OC1(c2ccc(F)cc2)CCN(Cc2nnnn2Cc2cccs2)CC1 | 36 | 11 | -3 | 61* | 2 | -2
CCn1c(SCC(=O)Nc2ccccc2F)nnc1-c1cnccn1 | nt | nt | -2 | nt | nt | nt
CCNC(=S)N(CCc1c(C)[nH]c2ccccc12)Cc1cc(OC)c(OC)c(OC)c1 | -11 | -1 | -20 | -3 | -6 | -2
COc1ccc(-c2nc(C#N)c(NCCc3ccccc3)o2)cc1 | 15 | 7 | -7 | 0 | 3 | 1
O=C(CCCCCNc1nc(=S)[nH]c2ccccc12)NCCc1ccccc1 | -27 | 10 | 21 | 0 | 8 | 1
O=C(c1cccs1)N(C(=O)c1cccs1)c1ccc(Br)cn1 | 2 | 32 | -8 | 2 | 2 | 3
O=C(OCCCC(=O)N1CCOCC1)c1ccccc1 | 42* | 18 | -4 | 5 | -3 | -1
Cc1cc(C)cc(N(C(=O)C(F)(F)F)C(C(=O)NC2CCCCC2)c2cccs2)c1 (stereo not drawn) | 4 | 15 | 0 | 13 | 18 | 11*
CCN(CC)S(=O)(=O)c1ccc(Cl)c(C(=O)Oc2cccnc2)c1 | -21 | 6 | 7 | -9 | -6 | -3
CCc1ccc(OCCSc2nc3ccccc3n2CC(=O)O)cc1 | nt | nt | 7 | nt | nt | nt
SMILES | hK5 inh | FXIIa inh | Platelet DG rel | Thrombin inh | FXIa inh | Wee1 degr inh
Cc1cc([N+](=O)[O-])nn1CCCC(=O)Nc1ccc(Cl)cc1Cl | -3 | 3 | 0 | -6 | -3 | -1
Cc1ccc(N2C(=O)C3ON(c4ccccc4)C(c4ccncc4)C3C2=O)c(C)c1 (stereo not drawn) | 1 | -5 | 6 | 1 | 0 | 1
CC1(C)CC(=O)c2cnc(NC(=O)CCc3ccccc3)nc2C1 | 86* | 26 | -1 | 14 | 12 | -1
CCOC(=O)CSc1cccc2cccnc12 | 9 | -14 | 6 | -1 | -6 | -3
COc1ccc(S(=O)(=O)NCC(c2cccnc2)N2CCN(C)CC2)cc1C (stereo not drawn) | -6 | 26 | 74* | -1 | 25 | -2
N/C(=N\OC(=O)Cc1ccc(Cl)cc1)c1ccncc1 | 0 | 2 | -18 | -6 | -2 | 8.9*
CCC(C)(C)NC(=O)C(c1ccncc1)N(Cc1cccs1)C(=O)Cn1nnc2ccccc21 (stereo not drawn) | -23 | -9 | 14 | -6 | -2 | -1
O=C(CC1C(=O)NCCN1Cc1c(F)cccc1Cl)NCCc1ccccn1 (stereo not drawn) | -2 | 5 | 4 | -12 | -3 | 9.5*
CCCc1c(O)nc(SCCN(CCC)CCC)[nH]c1=O | -10 | -1 | 1 | -3 | 0 | 2
CCCSc1nnc(NC(=O)Nc2ccc(C)cc2)s1 | 52* | -1 | 19 | -8 | -5 | 0
CCNC(=S)NNC(=O)c1cc(-c2ccc(OC)cc2)nc2ccccc12 | -65 | 10 | 111* | 1 | 11 | -1
CCCCN(C(=O)NC(=O)Nc1cccc(C)c1C)S(C)(=O)=O | -10 | 12 | 10 | 6 | -4 | -1
CCCSc1nnc(NC(=O)Nc2ccc(F)cc2)s1 | -2 | 17 | 5 | 0 | 8 | 3
COCCCn1c(SCC(=O)Nc2cccc(C)n2)nnc1-c1ccco1 | -9 | 7 | -1 | -2 | -3 | -2
Cc1cc(C)cc(C(=O)Nc2nc3ccccc3[nH]2)c1 | nt | nt | -3 | nt | nt | nt
Cc1cc(/C=C2\NC(=O)N(Cc3ccc(Cl)cc3)C2=O)c(C)n1C | -3 | 8 | nt | 2 | 5 | -2
CC(C)Oc1ccc(OCCSc2nc3ccccc3n2CC(=O)O)cc1 | nt | nt | 0 | nt | nt | nt
CCOc1ccc(C(=O)Nc2nc3ccccc3[nH]2)cc1OCC | 0 | 8 | -4 | -23 | -7 | 9.3*
CCC(CC)C(=O)Nc1cccc(C(=O)c2ccccc2)c1 | 0 | 10 | 0 | 4 | 6 | 9.4*
Cc1cc(NS(=O)(=O)c2ccc(NC(=O)CSc3nnc(-c4ccco4)n3N)cc2)nc(C)n1 | 29 | -8 | -12 | 62* | -8 | -1
Clc1ccccc1Cn1nnc2c(NCCN3CCOCC3)ncnc21 | 23 | 11 | -2 | 26 | 47* | 3
CC(NCc1ccc(S(N)(=O)=O)cc1)C(=O)N1c2ccccc2CC1C (stereo not drawn) | 0 | 15 | -9 | 1 | -2 | 0
CCC(=O)N1CCN(c2ccc(NC(=O)c3cc4ccccc4o3)cc2Cl)CC1 | 2 | 1 | 3 | -1 | -1 | 0
CCN1C(=O)CSC1=Nc1ccccc1Cl | nt | nt | 8 | nt | nt | nt
Cc1cccc2c1N(C)C(=O)C2=O | -3 | 7 | -5 | -14 | 1 | 7
CC(C)(C)CC(=O)Nc1ccccc1N1CCN(c2ccccc2)CC1 | -3 | 8 | 2 | 2 | -2 | 11*
COc1ccc(Nc2oc(-c3ccc(Cl)cc3)nc2C#N)cc1 | -24 | -1 | 7 | -5 | -3 | 2
O=C(Nc1ccc(Cl)c(C(F)(F)F)c1)C(=O)N1CCCCC1 | 0 | 7 | 9 | -10 | 4 | 5
